Measurements taken from ChEMBL document CHEMBL4118192, “BET bromodomain ligands: Probing the WPF shelf to improve BRD4 bromodomain affinity and metabolic stability” (Bioorg Med Chem, 2018).

Tests used:
Format in all cases: functional
T47D [1] = test: Growth inhibition of human T47D cells after 48 hrs by sulforhodamine B assay
Procedure, shortened: (§1)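 NCI-60 panel cells treated at five concentrations from 10 nM to 100 μM for 48 h. Read-out by sulforhodamine B protein stain. GI50 and total growth inhibition (TGI, if below 100 μM) taken from the concentration-response data.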

SF-539 = test: Growth inhibition of human SF539 cells at 10 uM after 48 hrs by sulforhodamine B assay relative to control; conditions: SF-539, 48 h, read-out: GI
Procedure, shortened: (§2)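 NCI-60 human cancer cell line screen, single-dose pass: cells exposed to 10 μM for 48 h. Cellular protein content read out by sulforhodamine B staining, and growth inhibition expressed relative to untreated control.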

SF-295 [2] = test: Growth inhibition of human SF295 cells after 48 hrs by sulforhodamine B assay; conditions: SF-295, 48 h
Procedure, shortened: (§3)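 NCI-60 panel follow-up: five concentrations from 10 nM to 100 μM, 48 h exposure. Growth read by sulforhodamine B protein staining. GI50 derived from the concentration-response, with the concentration for total growth inhibition (TGI) also recorded when below 100 μM.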

SNB-75 = test: Growth inhibition of human SNB75 cells after 48 hrs by sulforhodamine B assay; conditions: SNB-75, 48 h; procedure, shortened: as §3
NCI/ADR-RES = test: Growth inhibition of human NCI-ADR-RES cells at 10 uM after 48 hrs by sulforhodamine B assay relative to control; conditions: read-out: GI; procedure, shortened: as §2
LOX IMVI [3] = test: Growth inhibition of human LOXIMVI cells after 48 hrs by sulforhodamine B assay
Procedure, shortened: (§4)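 NCI-60 panel screen. Cells were exposed for 48 h at five concentrations between 10 nM and 100 μM. Cellular protein was read by sulforhodamine B staining, and GI50 and total growth inhibition (TGI) concentrations were derived.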

SR = test: Growth inhibition of human SR cells after 48 hrs by sulforhodamine B assay; procedure, shortened: as §1
IGROV-1 = test: Growth inhibition of human IGROV1 cells at 10 uM after 48 hrs by sulforhodamine B assay relative to control; conditions: IGROV-1, 48 h, read-out: GI
Procedure, shortened: (§5)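 NCI-60 single-dose screen at 10 μM for 48 h. Percent growth inhibition was measured by sulforhodamine B staining of cellular protein.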

SNB-19 = test: Growth inhibition of human SNB19 cells after 48 hrs by sulforhodamine B assay; conditions: SNB-19, 48 h; procedure, shortened: as §3
Hs-578T [4] = test: Growth inhibition of human Hs 578T cells at 10 uM after 48 hrs by sulforhodamine B assay relative to control; conditions: read-out: GI; procedure, shortened: as §5
T47D [5] = test: Growth inhibition of human T47D cells at 10 uM after 48 hrs by sulforhodamine B assay relative to control; conditions: read-out: GI
Procedure, shortened: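 NCI-60 human cancer cell line screen, single dose of 10 μM for 48 h. Cellular protein content read by sulforhodamine B staining; growth inhibition expressed relative to untreated control.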

PC-3 = test: Growth inhibition of human PC3 cells at 10 uM after 48 hrs by sulforhodamine B assay relative to control; conditions: PC-3, 48 h, read-out: GI; procedure, shortened: as §2
U-251 = test: Growth inhibition of human U251 cells after 48 hrs by sulforhodamine B assay; conditions: U-251, 48 h; procedure, shortened: as §1
OVCAR-5 = test: Growth inhibition of human OVCAR5 cells after 48 hrs by sulforhodamine B assay; conditions: OVCAR-5, 48 h; procedure, shortened: as §3
M14 = test: Growth inhibition of human M14 cells at 10 uM after 48 hrs by sulforhodamine B assay relative to control; conditions: M14, 48 h, read-out: GI; procedure, shortened: as §5
CAKI-1 = test: Growth inhibition of human CAKI-1 cells at 10 uM after 48 hrs by sulforhodamine B assay relative to control; conditions: CAKI-1, 48 h, read-out: GI; procedure, shortened: as §5
HOP-92 = test: Growth inhibition of human HOP92 cells after 48 hrs by sulforhodamine B assay; conditions: HOP-92, 48 h; procedure, shortened: as §4
HCC 2998 = test: Growth inhibition of human HCC2998 cells at 10 uM after 48 hrs by sulforhodamine B assay relative to control; conditions: HCC 2998, 48 h, read-out: GI; procedure, shortened: as §5
HL-60(TB) = test: Growth inhibition of human HL-60(TB) cells at 10 uM after 48 hrs by sulforhodamine B assay relative to control; conditions: HL-60, 48 h, read-out: GI
Procedure, shortened: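 NCI-60 human cancer cell line screen, single dose of 10 μM for 48 h. Growth inhibition measured by sulforhodamine B assay of cellular protein content.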

MDA-MB-468 = test: Growth inhibition of human MDA-MB-468 cells at 10 uM after 48 hrs by sulforhodamine B assay relative to control; conditions: MDA-MB-468, 48 h, read-out: GI; procedure, shortened: as §2
KM12 = test: Growth inhibition of human KM12 cells at 10 uM after 48 hrs by sulforhodamine B assay relative to control; conditions: KM12, 48 h, read-out: GI; procedure, shortened: as §5
TK-10 = test: Growth inhibition of human TK10 cells after 48 hrs by sulforhodamine B assay; conditions: TK-10, 48 h; procedure, shortened: as §1
MDA-MB-231 = test: Growth inhibition of human MDA-MB-231 cells after 48 hrs by sulforhodamine B assay; conditions: MDA-MB-231, 48 h; procedure, shortened: as §4
MCF7 = test: Growth inhibition of human MCF7 cells at 10 uM after 48 hrs by sulforhodamine B assay relative to control; conditions: MCF7, 48 h, read-out: GI; procedure, shortened: as §5
SK-MEL-5 = test: Growth inhibition of human SK-MEL-5 cells at 10 uM after 48 hrs by sulforhodamine B assay relative to control; conditions: SK-MEL-5, 48 h, read-out: GI; procedure, shortened: as §2
LOX IMVI [6] = test: Growth inhibition of human LOXIMVI cells at 10 uM after 48 hrs by sulforhodamine B assay relative to control; conditions: read-out: GI; procedure, shortened: as §5
A498 = test: Growth inhibition of human A498 cells at 10 uM after 48 hrs by sulforhodamine B assay relative to control; conditions: A498, 48 h, read-out: GI; procedure, shortened: as §5
RXF 393 = test: Growth inhibition of human RXF393 cells after 48 hrs by sulforhodamine B assay; conditions: RXF 393, 48 h; procedure, shortened: as §3
Hs-578T [7] = test: Growth inhibition of human Hs 578T cells after 48 hrs by sulforhodamine B assay; procedure, shortened: as §4
SW-620 = test: Growth inhibition of human SW620 cells after 48 hrs by sulforhodamine B assay; conditions: SW-620, 48 h; procedure, shortened: as §1
K562 = test: Growth inhibition of human K562 cells after 48 hrs by sulforhodamine B assay; conditions: K562, 48 h; procedure, shortened: as §4
SK-MEL-2 = test: Growth inhibition of human SK-MEL-2 cells after 48 hrs by sulforhodamine B assay; conditions: SK-MEL-2, 48 h; procedure, shortened: as §3
SF-295 [8] = test: Growth inhibition of human SF295 cells at 10 uM after 48 hrs by sulforhodamine B assay relative to control; conditions: SF-295, 48 h, read-out: GI; procedure, shortened: as §2
NCI-H23 = test: Growth inhibition of human NCI-H23 cells at 10 uM after 48 hrs by sulforhodamine B assay relative to control; conditions: NCI-H23, 48 h, read-out: GI; procedure, shortened: as §2
DU-145 = test: Growth inhibition of human DU145 cells after 48 hrs by sulforhodamine B assay; conditions: DU-145, 48 h; procedure, shortened: as §4

| Structure (SMILES) | GI50 (T47D [1]) | inhibition of growth at 10 µM (SF-539) | GI50 (SF-295 [2]) | GI50 (SNB-75) | inhibition of growth at 10 µM (NCI/ADR-RES) | GI50 (LOX IMVI [3]) | TGI (LOX IMVI [3]) | GI50 (SR) | inhibition of growth at 10 µM (IGROV-1) | GI50 (SNB-19) | inhibition of growth at 10 µM (Hs-578T [4]) | inhibition of growth at 10 µM (T47D [5]) | inhibition of growth at 10 µM (PC-3) | GI50 (U-251) | GI50 (OVCAR-5) | inhibition of growth at 10 µM (M14) | inhibition of growth at 10 µM (CAKI-1) | GI50 (HOP-92) | TGI (HOP-92) | inhibition of growth at 10 µM (HCC 2998) | other results |
| --- | --- | --- | --- | --- | --- | --- | --- | --- | --- | --- | --- | --- | --- | --- | --- | --- | --- | --- | --- | --- | --- |
| Cc1noc(C)c1-c1cc(O)cc(C(O)c2ccccc2)c1 (configuration not stated) | 7.7 µM | 37.5% | 7.31 µM | 0.423 µM | 40.8% | 3.6 µM | 80.5 µM | 1.01 µM | 54% | 5.69 µM | 66.3% | 52.9% | 51.6% | 15 µM | 31.8 µM | 44% | 76.2% | 1.02 µM | 72.9 µM | 37.8% | inhibition of growth at 10 µM (HL-60(TB)): 90%; inhibition of growth at 10 µM (MDA-MB-468): 75.1%; inhibition of growth at 10 µM (KM12): 46.9%; GI50 (TK-10): 1.08 µM; GI50 (MDA-MB-231): 3.92 µM; inhibition of growth at 10 µM (MCF7): 79.1%; inhibition of growth at 10 µM (SK-MEL-5): 45.8%; inhibition of growth at 10 µM (LOX IMVI [6]): 72.7%; inhibition of growth at 10 µM (A498): 103%; GI50 (RXF 393): 17.2 µM; GI50 (Hs-578T [7]): 1.93 µM; TGI (Hs-578T [7]): 90.7 µM; GI50 (SW-620): 24.5 µM; GI50 (K562): 8.69 µM; GI50 (SK-MEL-2): 23.5 µM; inhibition of growth at 10 µM (SF-295 [8]): 57.5%; inhibition of growth at 10 µM (NCI-H23): 31.9%; GI50 (DU-145): 6.95 µM |
| COc1ccccc1S(=O)(=O)Nc1ccc2c(c1)CN(C)C(=O)N2 | 3.7 µM | 49.9% | 13.5 µM | 0.4 µM | 31.1% | 3.5 µM | 21.4 µM | 3.7 µM | 76% | 4.8 µM | 66.3% | 68.6% | 64.7% | 15.1 µM | 10.5 µM | 52.2% | 78.8% | 1.2 µM | 70.8 µM | 35.6% | inhibition of growth at 10 µM (HL-60(TB)): 78.1%; inhibition of growth at 10 µM (MDA-MB-468): 78.9%; inhibition of growth at 10 µM (KM12): 55%; GI50 (TK-10): 1.6 µM; TGI (TK-10): 58.9 µM; GI50 (MDA-MB-231): 3.5 µM; inhibition of growth at 10 µM (MCF7): 78.5%; inhibition of growth at 10 µM (SK-MEL-5): 59.5%; inhibition of growth at 10 µM (LOX IMVI [6]): 70.9%; inhibition of growth at 10 µM (A498): 103%; GI50 (RXF 393): 7.9 µM; GI50 (Hs-578T [7]): 1.9 µM; TGI (Hs-578T [7]): 63.1 µM; GI50 (SW-620): 12 µM; GI50 (K562): 4.6 µM; GI50 (SK-MEL-2): 29.5 µM; inhibition of growth at 10 µM (SF-295 [8]): 94.7%; inhibition of growth at 10 µM (NCI-H23): 43.3%; GI50 (DU-145): 28.8 µM |
